pIC50: −log10 of the molar value. Calls of active or inactive are those of the source. The calls are words filed in the database; no cut-off is given here.
Experiments:
Type in all cases: functional, cell-based
[1] = Antiinflammatory activity in human neutrophils assessed as inhibition of FMLP/CB-induced superoxide anion generation by spectrophotometry; details: Neutrophil
Procedure, shortened: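 Neutrophils from healthy donors (20−30 y) isolated by dextran sedimentation, Ficoll (1.077 g/mL) centrifugation and hypotonic lysis, kept in Ca2+-free HBSS pH 7.4 at 4 °C. Cells (6 × 10^5/mL) with 0.5 mg/mL ferricytochrome c and 1 mM Ca2+, 37 °C 2 min, drug or 0.1% DMSO 5 min. Stimulated with 100 nM FMLP after 1 μg/mL cytochalasin B, 3 min. SOD-inhibitable (100 U/mL) absorbance at 550 nm; IC50, n = 3−4.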

Neutrophil = experiment: (§1) Antiinflammatory activity in human neutrophils assessed as inhibition of FMLP/CB-induced elastase release
Procedure, shortened: (§2)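 Donor neutrophils (isolated by dextran, Ficoll, hypotonic lysis; Ca2+-free HBSS pH 7.4) at 6 × 10^5/mL with 100 μM MeO-Suc-Ala-Ala-Pro-Val-p-nitroanilide. Equilibrated 37 °C 2 min, drug or 0.1% DMSO vehicle 5 min, then activated with 100 nM FMLP plus 0.5 μg/mL cytochalasin B. Absorbance at 405 nm monitored continuously; percent of FMLP/CB-activated drug-free control; IC50, n = 3−4.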

[2] = as §1; details: Neutrophil; procedure, shortened: as §2

COC(=O)CC(=O)O[C@@H]1CC[C@]2(C)C3=C(CC[C@H]2C1(C)C)[C@]1(C)C[C@H]2OC4(C[C@@H](C)[C@@H]2[C@@]1(C)CC3)OC(=O)C(C)=C4C (some centres not stated)
pIC50 [1]: < 5.00 | inhibition (Neutrophil): inactive

CC1=C(C)C2(C[C@@H](C)[C@H]3[C@@H](C[C@@]4(C)C5=C(CC[C@]34C)[C@@]3(C)CC[C@@H](O)[C@@](C)(C=O)[C@@H]3CC5)O2)OC1=O (some centres not stated)
pIC50 [1]: < 5.00 | inhibition (Neutrophil): inactive

CC1=C(C)C2(C[C@@H](C)[C@H]3[C@@H](C[C@@]4(C)C5=C(CC[C@]34C)[C@@]3(C)CC[C@@H](OC(=O)CC(=O)O)C(C)(C)[C@@H]3CC5)O2)OC1=O (some centres not stated)
pIC50 [1]: 5.72 | pIC50 [2]: 5.37

O=c1cc(N2CCOCC2)oc2c(-c3ccccc3)cccc12 [LY-294002]
pIC50 [1]: 6.40 | pIC50 [2]: 5.82

CC1=C(C)C2(C[C@@H](C)[C@H]3[C@@H](C[C@@]4(C)C5=C(CC[C@]34C)[C@@]3(C)CC[C@@H](O)C(C)(C)[C@@H]3CC5)O2)OC1=O (some centres not stated)
pIC50 [1]: < 5.00 | inhibition (Neutrophil): inactive

C=C(CC[C@@H](C(=O)O)[C@H]1CC[C@@]2(C)C3=C(CC[C@]12C)[C@@]1(C)C[C@H](O)[C@H](O)C(C)(C)[C@@H]1CC3)C(C)C
pIC50 [1]: 5.22 | pIC50 [2]: < 5.00

Source: ChEMBL document CHEMBL3739300, “Chemical Constituents from the Fruiting Bodies of Hexagonia apiaria and Their Anti-inflammatory Activity” (J Nat Prod, 2015)
